Active and inactive are the calls of the source. No cut-off for these calls is given here.
Key:
Human betaherpesvirus 5 [1] = test: Antiviral activity against HCMV Towne infected in human HFF cells assessed as reduction in plaque formation treated with compound following viral infection and incubated for 8 to 10 days by crystal violet staining based assay; type: functional, organism-based; conditions: Human betaherpesvirus 5, strain Towne
Human betaherpesvirus 5 [2] = test: Antiviral activity against GCV-resistant HCMV Towne infected in human HFF cells assessed as reduction in plaque formation treated with compound following viral infection and incubated for 8 to 10 days by crystal violet staining based assay; type: functional, organism-based; conditions: Human betaherpesvirus 5, strain Towne
Human betaherpesvirus 5 [3] = test: Antiviral activity against HCMV TB40 infected in human HFF cells assessed as reduction in plaque formation treated with compound following viral infection and incubated for 8 to 10 days by crystal violet staining based assay; type: functional, organism-based; conditions: Human betaherpesvirus 5, TB40, HFF
HFF = test: Cytotoxicity against human HFF cells assessed as reduction in cell viability incubated for 72 hrs or 10 days by MTT assay; type: cell-based
Method in brief: (§1)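 MTT assay on uninfected cells exposed to compound for 72 h or 8–10 days, matching the antiviral assay durations. MTT (5 mg/mL stock in PBS) added, then 2–3 h at 37 °C. Formazan absorbance read at 560 nm.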

Human alphaherpesvirus 1 = test: Antiviral activity against HSV 1 infected in African green monkey Vero cells assessed as reduction in plaque formation incubated for 36 hrs by crystal violet staining based assay; type: functional, organism-based; conditions: vero
Method in brief: (§2)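 Plaque reduction in Vero cells: virus adsorbed 60 min, then compound added in a carboxymethylcellulose overlay. Plaques counted after 36 h by crystal violet staining.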

Human alphaherpesvirus 2 = test: Antiviral activity against HSV 2 infected in African green monkey Vero cells assessed as reduction in plaque formation incubated for 36 hrs by crystal violet staining based assay; type: functional, organism-based; conditions: vero; method in brief: as §2
Human gammaherpesvirus 4 = test: Antiviral activity against EBV infected in human AKATA cells assessed as reduction in IgG-induced lytic virus replication measured at 48 hrs post-lytic induction by qRT-PCR analysis; type: functional, organism-based
[4] = Antiviral activity against Mouse Cytomegalovirus Smith (ATCC VR-1399) infected in mouse MEF cells assessed as reduction in plaque formation measured after 3 days by crystal violet staining based assay; type: functional, cell-based, Murine cytomegalovirus (strain Smith); conditions: Murid betaherpesvirus 1, ATCC VR-1399, MEF, 72 h; read-out: EC50
Method in brief: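 Plaque reduction with MCMV Smith in mouse embryonic fibroblasts, with compound in a carboxymethylcellulose overlay. Assay ended at 3 days and plaques counted after crystal violet staining.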

Human betaherpesvirus 5 [5] = test: (§3) Antiviral activity against pp28-luciferase expressing HCMV Towne infected in human HFF cells assessed as reduction in viral replication treated with compound at 24 hrs post viral infection at MOI of 1 PFU/cell and measured after 3 days by luciferase reporter gene assay; type: functional, organism-based; conditions: strain Towne
Method in brief: (§4)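 Time-of-addition in HFFs infected with HCMV Towne (MOI 1). Add-on: compound added at 0, 6, 24 or 48 hpi. Removal: compound added right after infection and washed out after 0, 6, 24 or 48 h. Luciferase read at 72 hpi.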

Human betaherpesvirus 5 [6] = test: as §3, with “immediately after” for “at 24 hrs post”, “PFU/cell followed by compound washout after 6 hrs” for “PFU/cell”; type: functional; conditions: strain Towne; method in brief: as §4
Human betaherpesvirus 5 [7] = test: Antiviral activity against HCMV Towne infected in human HFF cells assessed as reduction in plaque formation treated with compound following viral infection at MOI of 1 PFU/cell and measured at 10 days post-infection in presence of letermovir by crystal violet staining based assay; type: functional, organism-based; conditions: Human betaherpesvirus 5, strain Towne, 240 h
Human betaherpesvirus 5 [8] = test: Antiviral activity against HCMV TB40 infected in human HFF cells assessed as reduction in plaque formation treated with compound following viral infection at MOI of 100 PFU/wells measured at 10 days post-infection in presence of GCV by crystal violet staining based assay; type: functional, organism-based; conditions: Human betaherpesvirus 5, TB40, HFF, 240 h
Method in brief: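 HFFs were infected at about 100 plaques/well and adsorbed for 90 min. They were then overlaid with DMEM containing 0.5% carboxymethylcellulose, 4% FBS and drugs, and incubated at 37 °C. A dose-response of each drug alone gave its EC₅₀. Combinations started at twice each EC₅₀, followed by two-fold serial dilutions. Plaques were counted after crystal violet staining. The Bliss coefficient is observed over expected fold inhibition (>1 synergy, <1 antagonism, =1 additive).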

MEF = test: Cytotoxicity against mouse MEF cells assessed as reduction in cell viability at >=10 uM incubated for 72 hrs or 8 to 10 days by MTT assay; type: cell-based; method in brief: as §1
Human betaherpesvirus 5 [9] = test: Antiviral activity against pp28-luciferase harboring UL97 C607Y mutant expressing GCV-resistant HCMV Towne infected in human HFF cells assessed as reduction in viral replication at 0.5 to 3 uM treated with compound following viral infection at MOI of 0.1 PFU/cell and measured at 72 hrs post infection by luciferase reporter gene assay; type: functional, organism-based; conditions: strain Towne
Method in brief: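 HFFs infected with GCV-resistant pp28-luciferase Towne (MOI 0.1), then treated with a compound dilution series. Luciferase, driven by the UL99 late promoter, read in cell lysates at 72 hpi. Data are mean ± SD of triplicates from a single experiment.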

Human betaherpesvirus 5 [10] = test: Antiviral activity against HCMV TB40 infected in human HFF cells assessed as reduction in plaque formation at 0.5 to 3 uM treated with compound following viral infection at […] measured after 8 days by crystal violet staining analysis; type: functional, organism-based
Method in brief: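 HFFs (2 × 10⁵/well) infected with HCMV TB40 at about 100 plaques/well for 90 min. Inoculum removed, then DMEM with 0.5% CMC, 4% FBS and compound added. Incubated at 37 °C; plaques stained with crystal violet and counted at 8 dpi. Experiment repeated three times; one representative shown.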

Human betaherpesvirus 5 [11] = test: Inhibition of viral protein expression in HCMV Towne infected in human HFF cells assessed as reduction in IE2 expression at 1 to 10 uM treated with compound following viral infection at MOI of 1 PFU/cell measured at 72 hrs post infection by Western blot analysis; type: functional, organism-based; conditions: strain Towne
Method in brief: (§5)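 HFFs infected with HCMV Towne (MOI 1), then treated with compound. Lysates taken at 72 hpi, equal protein loaded on 8–10% Tris-glycine SDS-PAGE and transferred to PVDF. Primary antibodies overnight at 4 °C, HRP secondary, chemiluminescent detection; β-actin as loading control.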

Human betaherpesvirus 5 [12] = test: Inhibition of viral protein expression in HCMV Towne infected in human HFF cells assessed as reduction in IE1 expression at 1 to 10 uM treated with compound following viral infection at MOI of 1 PFU/cell measured at 72 hrs post infection by Western blot analysis; type: functional, organism-based; conditions: strain Towne; method in brief: as §5
Human betaherpesvirus 5 [13] = test: Antiviral activity against HCMV Towne infected in human HFF cells assessed as reduction in viral DNA replication at 3 uM treated with compound following viral infection at MOI of 0.1 PFU/cell by US17 real time PCR analysis; type: functional, organism-based; conditions: strain Towne
Method in brief: (§6)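 At set time points supernatants were harvested and cells lysed for DNA. Cell-associated viral DNA and supernatant viral DNA quantified by real-time PCR targeting a 151-bp conserved US17 region.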

Human betaherpesvirus 5 [14] = test: Antiviral activity against HCMV Towne infected in human HFF cells assessed as reduction in viral DNA yields in the supernatant at 3 uM treated with compound following viral infection at MOI of 0.1 PFU/cell by US17 real time PCR analysis; type: functional, organism-based; conditions: strain Towne; method in brief: as §6

CC(C)NC(=O)C1CCN(C(=O)c2cc3sccc3n2Cc2ccc(Cl)cc2)CC1
EC50 (Human betaherpesvirus 5 [1]): 4610 nM | EC50 (Human betaherpesvirus 5 [2]): 1400 nM | EC50 (Human betaherpesvirus 5 [3]): 1180 nM | CC50 (HFF): > 200000 nM | EC50 (Human alphaherpesvirus 1): Not Active | EC50 (Human alphaherpesvirus 2): Not Active | EC50 (Human gammaherpesvirus 4): Not Active | EC50 [4]: 1000 nM | Activity (Human betaherpesvirus 5 [5]): inactive | Activity (Human betaherpesvirus 5 [6]): Active | EC50 (Human betaherpesvirus 5 [7]): 3190 nM | EC50 (Human betaherpesvirus 5 [8]): 1510 nM | Activity (MEF): Toxic | Activity (Human betaherpesvirus 5 [9]): Active | Activity (Human betaherpesvirus 5 [10]): Active | inhibition (Human betaherpesvirus 5 [11]): Active | inhibition (Human betaherpesvirus 5 [12]): Active | Activity (Human betaherpesvirus 5 [13]): Active | Activity (Human betaherpesvirus 5 [14]): Active

Reference: ChEMBL document CHEMBL4354867, “Validation and Characterization of Five Distinct Novel Inhibitors of Human Cytomegalovirus” (J Med Chem, 2020)
